Experimental data as given in ChEMBL document CHEMBL3797202, “Novel Oxindole Sulfonamides and Sulfamides: EPZ031686, the First Orally Bioavailable Small Molecule SMYD3 Inhibitor” (ACS Med Chem Lett, 2016).

Experiments:
[1] = Fraction unbound in CD1 mouse plasma at 1 uM incubated for 16 hrs by LC-MS/MS based equilibrium dialysis method; format: ADME, cell-free
[2] = biological target: T1, Histone-lysine N-methyltransferase NSD2 (Homo sapiens) (UniProt O96028); assay: Inhibition of WHSC1 (unknown origin) at 10 uM relative to control
T1 sequence (whole entry): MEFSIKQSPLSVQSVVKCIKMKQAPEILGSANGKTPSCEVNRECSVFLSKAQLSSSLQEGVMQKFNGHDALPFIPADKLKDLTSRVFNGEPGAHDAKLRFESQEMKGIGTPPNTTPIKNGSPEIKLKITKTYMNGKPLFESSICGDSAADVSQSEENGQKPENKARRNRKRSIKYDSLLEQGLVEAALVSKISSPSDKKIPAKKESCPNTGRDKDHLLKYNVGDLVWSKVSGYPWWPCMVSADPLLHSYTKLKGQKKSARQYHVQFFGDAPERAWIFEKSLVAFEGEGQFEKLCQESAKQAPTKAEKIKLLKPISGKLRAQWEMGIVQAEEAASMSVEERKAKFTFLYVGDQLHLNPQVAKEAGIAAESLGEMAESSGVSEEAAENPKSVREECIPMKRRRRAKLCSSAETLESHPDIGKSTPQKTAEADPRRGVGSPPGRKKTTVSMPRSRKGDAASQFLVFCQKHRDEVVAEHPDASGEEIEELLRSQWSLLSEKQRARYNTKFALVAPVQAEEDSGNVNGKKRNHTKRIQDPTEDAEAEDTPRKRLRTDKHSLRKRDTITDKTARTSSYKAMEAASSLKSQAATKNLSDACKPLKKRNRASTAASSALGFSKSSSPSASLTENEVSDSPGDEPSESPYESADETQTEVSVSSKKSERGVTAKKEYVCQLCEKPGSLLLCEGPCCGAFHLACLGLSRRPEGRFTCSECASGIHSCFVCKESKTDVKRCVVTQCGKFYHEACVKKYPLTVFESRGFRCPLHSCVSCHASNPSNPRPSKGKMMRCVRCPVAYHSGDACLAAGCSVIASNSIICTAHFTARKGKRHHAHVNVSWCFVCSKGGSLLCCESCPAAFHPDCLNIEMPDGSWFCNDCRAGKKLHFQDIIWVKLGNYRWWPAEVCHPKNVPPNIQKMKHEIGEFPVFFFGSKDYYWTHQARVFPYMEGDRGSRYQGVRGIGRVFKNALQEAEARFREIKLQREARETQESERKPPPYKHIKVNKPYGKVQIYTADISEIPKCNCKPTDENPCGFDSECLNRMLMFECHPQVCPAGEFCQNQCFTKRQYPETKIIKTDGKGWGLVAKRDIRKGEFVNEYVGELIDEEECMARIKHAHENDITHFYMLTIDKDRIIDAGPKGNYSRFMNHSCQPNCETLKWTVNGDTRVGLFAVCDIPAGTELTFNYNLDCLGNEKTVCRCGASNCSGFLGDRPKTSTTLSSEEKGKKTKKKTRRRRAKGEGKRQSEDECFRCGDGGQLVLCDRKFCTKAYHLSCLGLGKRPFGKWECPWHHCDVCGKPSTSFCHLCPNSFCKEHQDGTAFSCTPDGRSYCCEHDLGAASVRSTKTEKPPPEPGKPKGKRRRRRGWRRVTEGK

[3] = biological target: T2, Histone-lysine N-methyltransferase EZH1 (Homo sapiens) (UniProt Q92800); assay: Inhibition of EZH1 (unknown origin) at 10 uM relative to control
T2 sequence (whole entry): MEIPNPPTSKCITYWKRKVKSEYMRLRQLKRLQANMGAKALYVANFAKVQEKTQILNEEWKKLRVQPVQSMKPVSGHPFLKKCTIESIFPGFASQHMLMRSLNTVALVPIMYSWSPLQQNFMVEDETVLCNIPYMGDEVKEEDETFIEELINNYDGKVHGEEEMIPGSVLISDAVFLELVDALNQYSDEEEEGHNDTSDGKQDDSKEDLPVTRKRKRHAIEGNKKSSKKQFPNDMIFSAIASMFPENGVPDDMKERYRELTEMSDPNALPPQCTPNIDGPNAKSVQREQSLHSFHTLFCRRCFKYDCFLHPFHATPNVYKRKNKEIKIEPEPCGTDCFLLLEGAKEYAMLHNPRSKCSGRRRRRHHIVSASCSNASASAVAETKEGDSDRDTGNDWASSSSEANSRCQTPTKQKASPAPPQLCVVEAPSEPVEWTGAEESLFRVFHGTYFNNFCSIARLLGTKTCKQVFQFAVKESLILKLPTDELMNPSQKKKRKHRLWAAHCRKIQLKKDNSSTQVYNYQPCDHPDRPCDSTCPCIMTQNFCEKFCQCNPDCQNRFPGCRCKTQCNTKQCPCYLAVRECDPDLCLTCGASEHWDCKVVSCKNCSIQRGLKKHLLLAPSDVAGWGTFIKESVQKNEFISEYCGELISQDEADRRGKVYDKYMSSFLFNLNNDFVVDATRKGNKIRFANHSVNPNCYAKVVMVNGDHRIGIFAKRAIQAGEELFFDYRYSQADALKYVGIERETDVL

[4] = biological target: Histone-lysine N-methyltransferase, H3 lysine-36 specific (Homo sapiens) (UniProt Q96L73); assay: Inhibition of NSD1 (unknown origin) at 10 uM relative to control
[5] = Intrinsic clearance in CD1 mouse liver microsomes at 1 uM incubated for 5 to 45 mins by LC-MS/MS analysis in presence of NADPH; format: ADME; conditions: read-out: CLH
In short: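 Mouse liver microsomal incubations; clearance scaled from microsomal data and reported as a mean value.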

[6] = biological target: Protein arginine N-methyltransferase 3 (Homo sapiens) (UniProt O60678); assay: Inhibition of PRMT3 (unknown origin) at 10 uM relative to control
[7] = biological target: Histone-lysine N-methyltransferase PRDM9 (Homo sapiens) (UniProt Q9NQV7); assay: Inhibition of PRDM9 (unknown origin) at 10 uM relative to control
[8] = biological target: Histone-lysine N-methyltransferase SETDB1 (Homo sapiens) (UniProt Q15047); assay: Inhibition of SETDB1 (unknown origin) at 10 uM relative to control
[9] = Apparent permeability in human Caco2 cells at 10 uM incubated for 120 mins by LC-MS/MS analysis; format: ADME, cell-based; conditions: Caco-2
In short: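 Caco-2 cell monolayers; permeability measured in the apical-to-basolateral direction, with an efflux ratio also determined.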

[10] = biological target: Histone-lysine N-methyltransferase, H3 lysine-79 specific (Homo sapiens) (UniProt Q8TEK3); assay: Inhibition of DOT1L (unknown origin) at 10 uM relative to control
[11] = biological target: Protein arginine N-methyltransferase 8 (Homo sapiens) (UniProt Q9NR22); assay: Inhibition of PRMT8 (unknown origin) at 10 uM relative to control
[12] = biological target: Histone-lysine N-methyltransferase EZH2 (Homo sapiens) (UniProt Q15910); assay: Inhibition of EZH2 (unknown origin) at 10 uM relative to control
Chain of Histone-lysine N-methyltransferase EZH2 (Homo sapiens) (Q15910 whole entry, looked up): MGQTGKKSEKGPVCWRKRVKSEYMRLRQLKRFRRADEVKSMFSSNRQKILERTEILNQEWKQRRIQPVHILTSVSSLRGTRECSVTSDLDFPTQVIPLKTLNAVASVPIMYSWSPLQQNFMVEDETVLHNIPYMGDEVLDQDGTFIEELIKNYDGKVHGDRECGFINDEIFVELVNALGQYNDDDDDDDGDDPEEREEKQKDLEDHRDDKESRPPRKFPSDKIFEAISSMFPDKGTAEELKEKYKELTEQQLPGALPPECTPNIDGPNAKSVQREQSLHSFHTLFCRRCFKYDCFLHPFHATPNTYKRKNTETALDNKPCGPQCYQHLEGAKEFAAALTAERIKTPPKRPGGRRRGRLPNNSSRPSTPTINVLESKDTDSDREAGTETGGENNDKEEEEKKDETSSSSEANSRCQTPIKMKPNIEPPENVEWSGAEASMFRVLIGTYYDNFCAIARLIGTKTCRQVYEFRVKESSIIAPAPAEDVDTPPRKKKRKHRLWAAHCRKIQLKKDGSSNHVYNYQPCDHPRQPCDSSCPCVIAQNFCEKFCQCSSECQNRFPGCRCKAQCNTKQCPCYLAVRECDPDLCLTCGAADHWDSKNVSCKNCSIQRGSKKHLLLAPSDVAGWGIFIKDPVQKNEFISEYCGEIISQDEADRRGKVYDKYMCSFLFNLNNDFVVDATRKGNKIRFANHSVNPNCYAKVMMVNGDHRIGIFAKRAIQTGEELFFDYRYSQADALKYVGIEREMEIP

Chain of Histone-lysine N-methyltransferase, H3 lysine-79 specific (Homo sapiens) (Q8TEK3 whole entry, looked up): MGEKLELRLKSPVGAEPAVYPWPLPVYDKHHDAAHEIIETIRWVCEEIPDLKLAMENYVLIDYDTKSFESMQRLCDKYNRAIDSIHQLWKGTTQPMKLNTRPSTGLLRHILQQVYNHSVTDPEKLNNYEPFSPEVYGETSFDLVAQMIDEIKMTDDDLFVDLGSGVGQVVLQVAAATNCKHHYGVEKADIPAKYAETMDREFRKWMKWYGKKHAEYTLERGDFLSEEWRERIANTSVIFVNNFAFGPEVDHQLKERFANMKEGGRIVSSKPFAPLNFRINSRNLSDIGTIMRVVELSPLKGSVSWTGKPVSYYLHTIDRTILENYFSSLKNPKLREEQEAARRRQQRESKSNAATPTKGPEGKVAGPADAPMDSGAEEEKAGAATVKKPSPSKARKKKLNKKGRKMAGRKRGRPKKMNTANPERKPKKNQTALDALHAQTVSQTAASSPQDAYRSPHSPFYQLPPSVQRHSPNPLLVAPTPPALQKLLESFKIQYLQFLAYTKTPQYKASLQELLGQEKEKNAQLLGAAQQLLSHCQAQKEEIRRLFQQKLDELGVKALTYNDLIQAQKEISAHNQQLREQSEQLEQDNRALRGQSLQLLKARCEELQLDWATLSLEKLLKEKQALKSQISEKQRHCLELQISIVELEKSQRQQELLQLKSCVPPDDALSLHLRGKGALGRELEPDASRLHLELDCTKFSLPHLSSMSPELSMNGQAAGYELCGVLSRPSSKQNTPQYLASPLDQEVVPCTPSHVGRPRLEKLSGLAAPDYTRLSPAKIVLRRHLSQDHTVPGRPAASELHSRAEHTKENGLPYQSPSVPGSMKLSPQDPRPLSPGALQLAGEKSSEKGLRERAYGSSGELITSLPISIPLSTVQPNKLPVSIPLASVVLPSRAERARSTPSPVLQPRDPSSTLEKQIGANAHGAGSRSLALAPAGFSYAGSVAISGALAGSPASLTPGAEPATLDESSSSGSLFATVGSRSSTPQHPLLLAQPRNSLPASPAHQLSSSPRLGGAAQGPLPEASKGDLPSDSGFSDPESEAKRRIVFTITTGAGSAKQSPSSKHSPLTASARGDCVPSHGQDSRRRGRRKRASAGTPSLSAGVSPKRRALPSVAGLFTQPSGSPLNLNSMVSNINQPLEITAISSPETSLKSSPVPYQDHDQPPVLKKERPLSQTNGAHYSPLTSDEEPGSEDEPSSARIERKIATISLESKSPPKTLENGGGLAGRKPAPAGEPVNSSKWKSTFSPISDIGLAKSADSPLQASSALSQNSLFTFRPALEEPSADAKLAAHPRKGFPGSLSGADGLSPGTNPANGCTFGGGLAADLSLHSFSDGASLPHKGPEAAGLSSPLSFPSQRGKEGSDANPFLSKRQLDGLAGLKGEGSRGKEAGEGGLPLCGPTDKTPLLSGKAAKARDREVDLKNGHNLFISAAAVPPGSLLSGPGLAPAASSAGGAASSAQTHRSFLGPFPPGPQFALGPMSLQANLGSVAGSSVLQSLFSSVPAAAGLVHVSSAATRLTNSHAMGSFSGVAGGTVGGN
Chain of Protein arginine N-methyltransferase 8 (Homo sapiens) (Q9NR22 2-394 limits assumed): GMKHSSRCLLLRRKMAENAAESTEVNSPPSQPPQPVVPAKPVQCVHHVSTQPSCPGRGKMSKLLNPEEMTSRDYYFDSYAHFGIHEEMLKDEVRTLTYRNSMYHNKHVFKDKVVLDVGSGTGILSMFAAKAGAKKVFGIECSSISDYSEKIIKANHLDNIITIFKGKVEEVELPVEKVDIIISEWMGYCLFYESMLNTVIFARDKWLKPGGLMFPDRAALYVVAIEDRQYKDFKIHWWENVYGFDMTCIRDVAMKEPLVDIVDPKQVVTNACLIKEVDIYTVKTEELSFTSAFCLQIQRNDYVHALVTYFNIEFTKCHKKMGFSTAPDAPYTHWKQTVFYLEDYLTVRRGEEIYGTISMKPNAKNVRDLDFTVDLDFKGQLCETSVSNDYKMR
Chain of Histone-lysine N-methyltransferase PRDM9 (Homo sapiens) (Q9NQV7 whole entry): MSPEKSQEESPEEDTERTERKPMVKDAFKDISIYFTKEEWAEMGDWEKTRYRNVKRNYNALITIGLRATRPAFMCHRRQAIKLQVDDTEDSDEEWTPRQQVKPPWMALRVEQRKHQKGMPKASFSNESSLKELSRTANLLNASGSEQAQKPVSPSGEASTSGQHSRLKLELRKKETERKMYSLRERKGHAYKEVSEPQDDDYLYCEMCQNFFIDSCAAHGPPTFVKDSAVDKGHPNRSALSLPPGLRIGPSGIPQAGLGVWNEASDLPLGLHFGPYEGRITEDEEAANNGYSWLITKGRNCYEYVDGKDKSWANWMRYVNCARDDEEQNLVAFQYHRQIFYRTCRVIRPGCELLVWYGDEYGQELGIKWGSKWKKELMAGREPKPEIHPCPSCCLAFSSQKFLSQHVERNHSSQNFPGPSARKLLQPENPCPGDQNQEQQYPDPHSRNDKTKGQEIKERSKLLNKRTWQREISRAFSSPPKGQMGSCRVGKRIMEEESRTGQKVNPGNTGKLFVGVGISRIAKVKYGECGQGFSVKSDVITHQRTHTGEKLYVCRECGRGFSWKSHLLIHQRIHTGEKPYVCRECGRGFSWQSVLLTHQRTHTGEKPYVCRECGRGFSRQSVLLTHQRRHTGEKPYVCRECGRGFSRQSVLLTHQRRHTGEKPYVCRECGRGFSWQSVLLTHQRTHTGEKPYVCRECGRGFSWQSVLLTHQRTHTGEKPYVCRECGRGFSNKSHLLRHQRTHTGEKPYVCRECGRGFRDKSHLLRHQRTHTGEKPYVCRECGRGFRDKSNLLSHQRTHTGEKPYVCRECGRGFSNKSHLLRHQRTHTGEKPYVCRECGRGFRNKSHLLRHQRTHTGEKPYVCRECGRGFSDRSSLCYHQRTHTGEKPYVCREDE
Chain of Protein arginine N-methyltransferase 3 (Homo sapiens) (O60678 2-531 limits assumed): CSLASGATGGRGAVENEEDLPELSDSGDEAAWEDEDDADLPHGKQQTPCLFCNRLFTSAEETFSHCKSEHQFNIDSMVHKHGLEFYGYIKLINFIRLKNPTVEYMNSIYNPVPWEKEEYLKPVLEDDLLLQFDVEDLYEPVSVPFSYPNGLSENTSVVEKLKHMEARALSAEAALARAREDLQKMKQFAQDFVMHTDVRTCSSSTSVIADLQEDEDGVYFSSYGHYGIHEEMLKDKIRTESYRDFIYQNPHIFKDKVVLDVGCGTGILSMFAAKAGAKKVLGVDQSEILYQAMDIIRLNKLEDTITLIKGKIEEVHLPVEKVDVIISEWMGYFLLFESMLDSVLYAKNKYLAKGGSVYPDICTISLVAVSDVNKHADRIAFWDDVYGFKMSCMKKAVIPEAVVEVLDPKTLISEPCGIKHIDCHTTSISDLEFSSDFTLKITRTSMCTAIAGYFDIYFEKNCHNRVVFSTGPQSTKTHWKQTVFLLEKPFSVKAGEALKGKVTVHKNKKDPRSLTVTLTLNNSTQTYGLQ

O=C1Cc2cc(C(=O)N[C@H]3C[C@H]4CC[C@@H](C3)N4S(=O)(=O)N3CCC(NCc4ccccc4)CC3)c(Cl)cc2N1
< 30%: inhibition [2] | inhibition [3] | inhibition [4] | inhibition [6] | inhibition [7] | inhibition [8] | inhibition [10] | inhibition [11] | inhibition [12]
0.32: fraction unbound at 16 h, 1 µM [1]
34 mL/min/kg: CLint scaled at 1 µM [5]
0.34 ×10⁻⁶ cm/s: Papp at 2 h, 10 µM [9]

O=C1Cc2cc(C(=O)N[C@H]3C[C@H]4CC[C@@H](C3)N4S(=O)(=O)CC3CCN(CCCC(F)(F)F)CC3)c(Cl)cc2N1
24 mL/min/kg: CLint scaled at 1 µM [5]
0.53: fraction unbound at 16 h, 1 µM [1]
0.64 ×10⁻⁶ cm/s: Papp at 2 h, 10 µM [9]
< 30%: inhibition [2] | inhibition [3] | inhibition [4] | inhibition [6] | inhibition [7] | inhibition [8] | inhibition [10] | inhibition [11] | inhibition [12]
